Data as given in PMC7785655 (Toxicology, 2020).
Read-outs that look alike come from different tables or passages of the source.

Key:
[1] = tested on: primary human hepatocytes; experiment: Drug recovery from 2D cultures or LAMPS chip effluent; assay type: in vitro ADME; settings: primary human hepatocytes; effect most pronounced for these drugs
Method in brief: (§1)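 Hepatocytes were seeded from thaw at 2.75×10^6 cells/mL into fibronectin/collagen I-coated chips or 96-well plates, then overlaid with THP-1, EA.hy926 and LX-2 cells. Drugs in 0.1% DMSO vehicle were added on day 0. Chips were perfused at 15 μL/hour, and 2D media were exchanged daily for up to 10 days. Drugs in effluent or medium were quantified by LC-MS/MS and expressed as % of starting concentration. Values are mean±SEM, n=3–9.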

[2] = as above; assay type: in vitro ADME; settings: human, iCell hepatocytes
Method in brief: as §1

[3] = tested on: primary human hepatocytes; experiment: Drug effects on viability and function; assay type: cell-based; settings: both laboratories
[4] = tested on: primary human hepatocytes; experiment: Drug effects on viability and function in 2D monolayer cultures; assay type: cell-based; settings: day 10; 2D cultures with primary hepatocytes; Tolcapone 88 μM, Trovafloxacin 150 μM, LPS 1 μg/mL
[5] = Drug recovery from 2D cultures or LAMPS chip effluent; assay type: in vitro ADME, human; settings: human; for recovery: primary human hepatocytes, 2D cultures or LAMPS chips
Method in brief: as §1

[6] = tested on: primary human hepatocytes; settings: cited from earlier work
[7] = 2D monolayer-cultured primary human hepatocytes
[8] = Tolcapone 88 μM, 5 days, vs No Treatment

SMILES	recovery in LAMPS chips compared with 2D monolayer cultures [1]	recovery [2] [%]	recovery ([2]; LAMPS chips and 2D monolayer) [%]	cell viability [4]	recovery [5] [%]	other results
CCc1ccc(CCOc2ccc(CC3SC(=O)NC3=O)cc2)nc1 (centres unmarked) [Pioglitazone]	lower recovery than 2D monolayer cultures	10 to 40	~100			
N[C@@H]1[C@H]2CN(c3nc4c(cc3F)c(=O)c(C(=O)O)cn4-c3ccc(F)cc3F)C[C@@H]12 [Trovafloxacin]				pronounced effects	~100	effect on LDH ([3]; Trovafloxacin 150 μM): significant effects; effect on albumin ([3]; Trovafloxacin 150 μM): significant effects
Cc1c(C)c2c(c(C)c1O)CCC(C)(COc1ccc(CC3SC(=O)NC3=O)cc1)O2 (centres unmarked) [Troglitazone]	lower recovery than 2D monolayer cultures	10 to 40	~100			recovery at 28 µM [5, 7]: > 10%; recovery at 1 day, 28 µM [5, 7]: < 1%
CN(CCOc1ccc(CC2SC(=O)NC2=O)cc1)c1ccccn1 (centres unmarked) [Rosiglitazone]		10 to 40	~100			
Cc1ccc(C(=O)c2cc(O)c(O)c([N+](=O)[O-])c2)cc1 [Tolcapone]		10 to 40	~100	pronounced effects		albumin production [3, 8]: statistically significant decrease; urea production [3, 8]: statistically significant decrease
Cn1c(=O)c2c(ncn2C)n(C)c1=O [Caffeine]					~100	effect on LDH levels ([6]; Caffeine 600 μM, previous study in Laboratory 2, different donor hepatocytes, ref Vernetti et al. 2016): reduced; effect on albumin [6]: without significant effect; effect on urea [6]: without significant effect
